1 compound from ChEMBL document CHEMBL1759890, “3,5-Disubstituted-indole-7-carboxamides: the discovery of a novel series of potent, selective inhibitors of IKK-β” (Bioorg Med Chem Lett, 2011) can be followed below.

For assay [1], the target named is T1, Inhibitor of nuclear factor kappa-B kinase subunit beta (Homo sapiens, UniProt O14920).
T1 sequence (O14920 whole entry): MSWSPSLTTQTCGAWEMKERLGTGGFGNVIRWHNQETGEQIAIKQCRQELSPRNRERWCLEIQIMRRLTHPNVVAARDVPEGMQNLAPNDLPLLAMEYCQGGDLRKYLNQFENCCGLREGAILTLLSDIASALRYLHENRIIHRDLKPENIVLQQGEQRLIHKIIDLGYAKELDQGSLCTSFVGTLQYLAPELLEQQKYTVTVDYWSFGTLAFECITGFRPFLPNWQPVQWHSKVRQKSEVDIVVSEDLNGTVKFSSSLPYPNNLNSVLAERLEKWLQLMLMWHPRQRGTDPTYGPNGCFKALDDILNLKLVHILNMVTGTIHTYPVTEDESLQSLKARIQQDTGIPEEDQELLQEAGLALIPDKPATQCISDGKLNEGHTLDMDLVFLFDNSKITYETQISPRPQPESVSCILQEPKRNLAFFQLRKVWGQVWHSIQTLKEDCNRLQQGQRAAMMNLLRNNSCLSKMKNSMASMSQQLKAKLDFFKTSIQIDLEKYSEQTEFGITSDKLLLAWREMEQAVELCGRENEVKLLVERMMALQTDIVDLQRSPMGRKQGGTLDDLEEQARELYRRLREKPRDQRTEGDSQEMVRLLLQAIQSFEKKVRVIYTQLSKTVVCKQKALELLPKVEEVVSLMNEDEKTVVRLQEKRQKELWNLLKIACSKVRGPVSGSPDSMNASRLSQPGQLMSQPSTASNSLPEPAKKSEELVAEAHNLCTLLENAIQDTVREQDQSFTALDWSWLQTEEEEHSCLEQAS
Briefly: Inhibition of IKK-beta.

Assay [2] deals with T2, Inhibitor of nuclear factor kappa-B kinase subunit alpha (Homo sapiens, UniProt O15111).
T2 sequence (O15111 whole entry): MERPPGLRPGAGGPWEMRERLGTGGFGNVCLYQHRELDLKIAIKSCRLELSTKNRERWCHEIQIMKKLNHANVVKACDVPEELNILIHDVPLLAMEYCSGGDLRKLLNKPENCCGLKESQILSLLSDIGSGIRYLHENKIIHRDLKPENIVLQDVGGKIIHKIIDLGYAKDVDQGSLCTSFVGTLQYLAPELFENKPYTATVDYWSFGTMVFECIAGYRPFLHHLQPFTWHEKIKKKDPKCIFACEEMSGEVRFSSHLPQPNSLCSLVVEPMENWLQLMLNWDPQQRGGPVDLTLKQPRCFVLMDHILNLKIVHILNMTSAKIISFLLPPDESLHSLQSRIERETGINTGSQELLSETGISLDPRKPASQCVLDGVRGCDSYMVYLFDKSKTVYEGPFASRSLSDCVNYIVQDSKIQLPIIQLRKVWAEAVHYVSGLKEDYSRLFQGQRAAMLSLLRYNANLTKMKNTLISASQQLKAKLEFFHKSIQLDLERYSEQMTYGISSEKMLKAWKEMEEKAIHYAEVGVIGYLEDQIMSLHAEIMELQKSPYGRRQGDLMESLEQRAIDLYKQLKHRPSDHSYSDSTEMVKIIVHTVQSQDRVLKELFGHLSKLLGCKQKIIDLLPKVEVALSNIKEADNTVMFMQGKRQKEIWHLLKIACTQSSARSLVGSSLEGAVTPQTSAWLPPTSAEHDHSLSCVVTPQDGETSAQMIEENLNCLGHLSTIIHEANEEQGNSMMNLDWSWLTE
As to the kind of experiment: Inhibition of IKK-alpha. The procedure, abridged: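 Done the same way as the IKK-β TR-FRET assay but with 6-His-tagged full-length IKK-α. Buffer is 50 mM HEPES, 10 mM MgCl₂, 1 mM CHAPS pH 7.4, 1 mM DTT, 0.01% w/v BSA. GST-IκBα substrate 25 nM final, ATP 1 μM final, DMSO below 5% final. Error about ±0.3 log units.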

A further assay relates to PBMC. As to the kind of experiment: Antiinflammatory activity in human PBMC assessed as inhibition of LPS-induced TNF-alpha production. It counts as functional, cell-based. The procedure, abridged:
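Human peripheral blood mononuclear cells stimulated with LPS. Read-out is inhibition of TNF-α production, reported as pIC50.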

Assay [3] has as its target T3, Serine/threonine-protein kinase TBK1 (Homo sapiens, UniProt Q9UHD2).
T3 sequence (Q9UHD2 whole entry): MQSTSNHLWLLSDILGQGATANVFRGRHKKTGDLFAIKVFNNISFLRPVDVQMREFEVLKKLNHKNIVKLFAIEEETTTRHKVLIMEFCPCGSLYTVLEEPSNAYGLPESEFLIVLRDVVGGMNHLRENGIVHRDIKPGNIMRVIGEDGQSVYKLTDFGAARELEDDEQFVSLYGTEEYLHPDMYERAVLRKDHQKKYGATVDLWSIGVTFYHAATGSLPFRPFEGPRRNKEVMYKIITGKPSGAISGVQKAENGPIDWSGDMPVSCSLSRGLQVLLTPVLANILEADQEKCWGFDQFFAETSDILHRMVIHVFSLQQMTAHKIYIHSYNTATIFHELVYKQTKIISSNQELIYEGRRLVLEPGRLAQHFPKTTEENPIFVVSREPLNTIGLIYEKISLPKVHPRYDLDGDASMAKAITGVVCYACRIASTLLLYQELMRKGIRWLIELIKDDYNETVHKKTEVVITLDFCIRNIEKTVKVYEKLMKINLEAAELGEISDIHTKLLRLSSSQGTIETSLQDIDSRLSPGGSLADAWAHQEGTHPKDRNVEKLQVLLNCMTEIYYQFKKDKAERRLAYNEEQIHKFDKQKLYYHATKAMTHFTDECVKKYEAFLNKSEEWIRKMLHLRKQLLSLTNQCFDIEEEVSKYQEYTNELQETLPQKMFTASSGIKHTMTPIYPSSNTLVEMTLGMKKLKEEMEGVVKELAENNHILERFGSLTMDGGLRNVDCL
Briefly: Inhibition of TBK-1.

Another assay has as its target T4, Aurora kinase A (Homo sapiens, UniProt O14965).
T4 sequence (O14965 whole entry): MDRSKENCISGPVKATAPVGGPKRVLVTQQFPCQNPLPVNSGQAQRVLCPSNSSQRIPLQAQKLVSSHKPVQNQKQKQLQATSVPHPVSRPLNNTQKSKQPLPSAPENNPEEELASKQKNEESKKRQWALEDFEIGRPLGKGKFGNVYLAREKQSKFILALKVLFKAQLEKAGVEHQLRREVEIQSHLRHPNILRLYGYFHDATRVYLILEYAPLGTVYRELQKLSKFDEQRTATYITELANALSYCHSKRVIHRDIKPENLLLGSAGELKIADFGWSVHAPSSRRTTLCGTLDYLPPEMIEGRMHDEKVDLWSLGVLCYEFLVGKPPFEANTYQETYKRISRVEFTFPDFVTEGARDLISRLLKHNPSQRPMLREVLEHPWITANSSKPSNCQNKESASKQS
As to the kind of experiment: Inhibition of Aurora A kinase.

Where only a bound is given, the exact number is not on record here.

Take `CCCS(=O)(=O)N1CCC(c2c[nH]c3c(C(N)=O)cc(-c4ccccc4)cc23)CC1`: the IC50 (in general, the concentration needed to halve the response being measured) in assay [1] was 12.6 nM; in assay [2], 2000 nM; in the assay on PBMC, 631 nM; in assay [3], more than 3160 nM; on Aurora kinase A it was 1260 nM.
